Read-outs that look alike come from different tables or passages of the source.
What was measured:
[1] = test system: E. granulosus ss cysts; experiment: Transmission electron microscopy of cysts from treated mice; format: in vivo, Echinococcus granulosus sensu stricto
Procedure, shortened: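 Cysts came from infected BALB/c mice given test compound at 57 mg/kg, either i.p. once daily for 3 days or by gavage daily for 30 days, and from albendazole-treated (50 mg/kg p.o.) and untreated mice. Cyst ultrastructure was examined by transmission electron microscopy, covering the laminated layer, tegument, germinal layer and microtriches.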

[2] = test system: E. granulosus ss protoscoleces (PSCs); experiment: E. granulosus ss PSC killing assay; format: cell-based, Echinococcus granulosus sensu stricto; conditions: Echinococcus granulosus, 24 h, read-out: LC50 (protoscolicidal activity)
Procedure, shortened: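 Protoscoleces were aspirated from cysts in naturally infected sheep livers and cultured by a prior method. Wells held 200 PSCs; test compound from a 10× aqueous stock, final 34–114 μM; medium-only control. Incubation was 24 h at 37 °C, 5% CO2. Viability: 0.1% methylene blue for 5 min, with blue PSCs scored dead under an inverted microscope. Triplicate; LC50 by nonlinear regression.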

[3] = Tolerability, body weight and blood parameters, oral study; format: in vivo, mice
Procedure, shortened: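 In the oral study, infected BALB/c mice (n = 10 per group) were gavaged daily for 30 days with test compound in water, albendazole in 0.5% carboxymethyl cellulose, or water alone. Mice were monitored for morbidity signs and behaviour. Two weeks after treatment, plasma was collected, and body, liver, kidney and thymus weights were recorded.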

[4] = test system: cystic echinococcosis; conditions: clinical study ref 5; cited from earlier work
[5] = test system: E. granulosus ss cysts; experiment: In vivo efficacy, oral administration, secondarily infected mice; set-up: species or system Echinococcus granulosus sensu stricto
Procedure, shortened: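 Microcyst-infected female BALB/c mice (3 months post-infection), 10 per group, were gavaged once daily for 30 days with 0.2 ml. Test compound 57 mg/kg was given in deionised water, albendazole 50 mg/kg in 0.5% carboxymethyl cellulose, and controls received deionised water. Necropsy 2 weeks post-treatment. Cysts were weighed and scored alive or dead by morphological type. One-way ANOVA or Kruskal-Wallis test.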

[6] = dog, 28 days oral treatment ref 16; cited from earlier work
[7] = target: T1, CYP1A2 (Homo sapiens, UniProt P05177); experiment: CYP450 inhibition assay, human liver microsomes; format: in vitro ADME
T1 sequence (P05177 1-516): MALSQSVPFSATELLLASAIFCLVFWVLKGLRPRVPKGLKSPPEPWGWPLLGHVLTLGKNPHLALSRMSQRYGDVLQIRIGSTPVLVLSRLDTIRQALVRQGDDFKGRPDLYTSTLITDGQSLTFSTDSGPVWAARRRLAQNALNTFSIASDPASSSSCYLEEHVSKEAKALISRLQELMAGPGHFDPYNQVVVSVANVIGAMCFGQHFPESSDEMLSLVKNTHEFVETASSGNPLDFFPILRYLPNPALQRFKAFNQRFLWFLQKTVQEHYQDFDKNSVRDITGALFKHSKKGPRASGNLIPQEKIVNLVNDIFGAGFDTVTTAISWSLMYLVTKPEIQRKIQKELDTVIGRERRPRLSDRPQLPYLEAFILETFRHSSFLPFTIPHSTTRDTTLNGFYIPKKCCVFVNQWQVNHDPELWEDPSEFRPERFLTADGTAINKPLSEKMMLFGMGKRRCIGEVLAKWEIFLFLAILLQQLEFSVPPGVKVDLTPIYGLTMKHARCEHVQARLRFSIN

[8] = target: CYP2C9 (Homo sapiens, UniProt P11712); experiment: CYP450 inhibition assay, human liver microsomes; format: in vitro ADME
[9] = target: T2, E. granulosus ss topoisomerase I (Egtopo I) (Echinococcus granulosus, UniProt W6UT38); experiment: Egtopo I-mediated DNA relaxation assay; format: biochemical, Echinococcus granulosus sensu stricto; conditions: read-out: IC50 Egtopo I activity; relaxation of supercoiled pBR322, 30 min 37 °C
T2 sequence (W6UT38 1-621): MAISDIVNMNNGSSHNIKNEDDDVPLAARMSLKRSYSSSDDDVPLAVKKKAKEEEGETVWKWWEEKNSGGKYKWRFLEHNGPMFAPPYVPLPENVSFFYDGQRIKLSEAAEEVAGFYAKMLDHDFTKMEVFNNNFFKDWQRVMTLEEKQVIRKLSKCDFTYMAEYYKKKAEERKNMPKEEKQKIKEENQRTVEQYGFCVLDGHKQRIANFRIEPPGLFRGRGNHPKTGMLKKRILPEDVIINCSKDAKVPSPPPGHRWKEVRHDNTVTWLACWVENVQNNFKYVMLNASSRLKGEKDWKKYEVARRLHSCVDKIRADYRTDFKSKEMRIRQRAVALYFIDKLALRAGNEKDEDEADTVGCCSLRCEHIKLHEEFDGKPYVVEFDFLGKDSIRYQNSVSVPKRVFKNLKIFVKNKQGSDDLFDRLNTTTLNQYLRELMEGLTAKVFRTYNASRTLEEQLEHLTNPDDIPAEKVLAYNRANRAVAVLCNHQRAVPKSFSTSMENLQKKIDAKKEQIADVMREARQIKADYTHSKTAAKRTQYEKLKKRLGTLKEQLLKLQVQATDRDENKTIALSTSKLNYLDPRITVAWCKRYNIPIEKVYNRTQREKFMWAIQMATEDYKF
Procedure, shortened: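 Kit-based relaxation assay with pBR322 (200 ng), Egtopo I (300 ng) and 0.1% BSA. Test compound at final 50, 100, 150, 200, 300, 400, 500 and 600 μM in assay buffer, 30 min at 37 °C. Stopped with 10% SDS plus loading buffer, run on 1% agarose and stained with ethidium bromide (5 μg/ml). IC50 from a nonlinear regression fit, n = 3.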

[10] = target: CYP2D6 (Homo sapiens, UniProt P10635); experiment: CYP450 inhibition assay, human liver microsomes; format: in vitro ADME
[11] = test system: bone marrow; conditions: mice, bone marrow ref 38, 39; cited from earlier work
[12] = In vivo pharmacokinetics and tissue distribution; set-up: species or system mice; conditions: for Kp: male, ICR, mouse, intraperitoneal, 57 mg/kg
Procedure, shortened: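 Male ICR mice (20–22 g, 3 per time point) received a single 57 mg/kg i.p. dose. Plasma was precipitated with acetonitrile containing internal standards and centrifuged at 2600 g for 10 min at 4 °C. Liver and lung were homogenised in 4 volumes of 100 mM phosphate buffer, pH 7.4, and processed alike. Samples taken 0.25–48 h were measured by LC-MS/MS and analysed non-compartmentally.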

[13] = test system: E. granulosus ss cysts; experiment: Microinjection treatment of cysts; format: in vivo, Echinococcus granulosus sensu stricto
[14] = 28 days oral treatment NOAEL in the rat; conditions: in vivo, 23 mg/kg/day
[15] = Tolerability, organ weights and blood parameters, intraperitoneal study; format: in vivo, mice
Procedure, shortened: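 Microcyst-infected female BALB/c mice were dosed i.p. once daily for 3 days with test compound in saline (14, 28, 57 mg/kg; n = 10) or saline (n = 12). During treatment they were watched for emaciation, hunched back, ruffled coat, appetite and behaviour changes. Two weeks post-treatment, plasma was taken for haematology and biochemistry, and liver, kidneys, thymus and body were weighed.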

[16] = test system: E. granulosus ss PSCs; experiment: DNA fragmentation assay in PSCs; format: cell-based; conditions: 50 μM, 24 h
[17] = 28 days oral treatment NOAEL in the dog; conditions: in vivo, 5 mg/kg/day
[18] = rat, 28 days oral treatment ref 16; cited from earlier work
[19] = test system: Salmonella typhimurium strains; conditions: cited from earlier work
[20] = target: CYP3A4 (Homo sapiens, UniProt P08684); experiment: CYP450 inhibition assay, human liver microsomes; format: in vitro ADME
[21] = dogs, oral 24 mg/kg/day for 30 days ref 20; cited from earlier work
[22] = target: CYP2C19 (Homo sapiens, UniProt P33261); experiment: CYP450 inhibition assay, human liver microsomes; format: in vitro ADME
[23] = test system: E. granulosus ss cysts; experiment: In vivo efficacy, intraperitoneal administration, secondarily infected mice; set-up: species or system Echinococcus granulosus sensu stricto
Procedure, shortened: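 Female BALB/c mice, 6–8 weeks, were infected intraperitoneally with microcysts and randomised at 3 months. Test compound in saline at 14, 28 or 57 mg/kg (n = 10 each), 1.0 ml i.p. once daily for 3 days; saline controls n = 12. Necropsy 2 weeks post-treatment. Cysts were weighed, and viability was scored by morphology: type 1 alive, types 2–3 dead. Kruskal-Wallis test.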

[24] = test system: E. granulosus ss PSCs; experiment: TUNEL assay in PSCs; format: cell-based; conditions: 100 µM, 24 h
[25] = test system: caspase-3; experiment: Caspase-3 activity assay in PSCs; format: cell-based, E. granulosus; conditions: 100 µM 24 h, vs vehicle controls
[26] = 0 to 48 h, single 57 mg/kg i.p.

CYP2D6, sequence (P10635 whole entry): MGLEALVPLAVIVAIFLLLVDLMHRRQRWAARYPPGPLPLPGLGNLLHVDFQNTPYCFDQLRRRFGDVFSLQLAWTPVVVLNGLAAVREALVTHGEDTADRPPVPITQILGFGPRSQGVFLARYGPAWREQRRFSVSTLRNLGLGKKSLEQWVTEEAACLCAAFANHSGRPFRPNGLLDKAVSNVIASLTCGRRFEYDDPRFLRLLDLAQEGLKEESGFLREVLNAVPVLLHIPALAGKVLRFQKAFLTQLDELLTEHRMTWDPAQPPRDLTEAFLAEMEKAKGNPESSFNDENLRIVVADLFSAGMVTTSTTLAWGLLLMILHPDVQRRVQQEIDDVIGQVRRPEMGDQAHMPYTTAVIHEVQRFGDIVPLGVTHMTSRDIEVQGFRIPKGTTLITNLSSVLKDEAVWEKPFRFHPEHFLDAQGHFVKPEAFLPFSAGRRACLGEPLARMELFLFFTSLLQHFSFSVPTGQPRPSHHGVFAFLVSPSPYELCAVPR
CYP2C19, sequence (P33261 whole entry): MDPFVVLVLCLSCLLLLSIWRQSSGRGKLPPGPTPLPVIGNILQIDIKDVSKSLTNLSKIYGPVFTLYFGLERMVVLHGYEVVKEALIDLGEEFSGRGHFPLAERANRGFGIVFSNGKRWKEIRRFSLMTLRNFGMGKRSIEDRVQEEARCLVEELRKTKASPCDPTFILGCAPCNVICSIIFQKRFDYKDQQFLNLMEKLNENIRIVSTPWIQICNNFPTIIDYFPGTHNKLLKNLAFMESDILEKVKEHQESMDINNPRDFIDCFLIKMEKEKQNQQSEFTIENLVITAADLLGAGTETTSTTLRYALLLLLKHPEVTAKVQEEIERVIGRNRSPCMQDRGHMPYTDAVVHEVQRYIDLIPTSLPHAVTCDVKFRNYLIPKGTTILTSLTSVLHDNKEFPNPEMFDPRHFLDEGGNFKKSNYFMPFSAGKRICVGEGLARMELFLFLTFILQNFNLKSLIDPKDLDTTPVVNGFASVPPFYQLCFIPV
CYP2C9, sequence (P11712 whole entry): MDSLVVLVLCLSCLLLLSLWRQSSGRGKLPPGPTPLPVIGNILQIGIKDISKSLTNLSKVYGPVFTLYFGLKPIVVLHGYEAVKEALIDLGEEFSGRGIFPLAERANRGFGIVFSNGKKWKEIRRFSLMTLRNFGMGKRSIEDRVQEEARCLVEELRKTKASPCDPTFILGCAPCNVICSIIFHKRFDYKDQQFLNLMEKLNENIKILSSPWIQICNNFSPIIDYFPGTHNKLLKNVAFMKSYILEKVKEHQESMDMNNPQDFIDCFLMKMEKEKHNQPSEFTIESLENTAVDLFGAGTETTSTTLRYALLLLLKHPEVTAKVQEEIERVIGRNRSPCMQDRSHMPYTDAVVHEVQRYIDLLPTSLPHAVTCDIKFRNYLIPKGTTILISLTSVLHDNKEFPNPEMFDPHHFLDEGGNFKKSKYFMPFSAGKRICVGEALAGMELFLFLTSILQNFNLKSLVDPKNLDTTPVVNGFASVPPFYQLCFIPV
CYP3A4, sequence (P08684 whole entry): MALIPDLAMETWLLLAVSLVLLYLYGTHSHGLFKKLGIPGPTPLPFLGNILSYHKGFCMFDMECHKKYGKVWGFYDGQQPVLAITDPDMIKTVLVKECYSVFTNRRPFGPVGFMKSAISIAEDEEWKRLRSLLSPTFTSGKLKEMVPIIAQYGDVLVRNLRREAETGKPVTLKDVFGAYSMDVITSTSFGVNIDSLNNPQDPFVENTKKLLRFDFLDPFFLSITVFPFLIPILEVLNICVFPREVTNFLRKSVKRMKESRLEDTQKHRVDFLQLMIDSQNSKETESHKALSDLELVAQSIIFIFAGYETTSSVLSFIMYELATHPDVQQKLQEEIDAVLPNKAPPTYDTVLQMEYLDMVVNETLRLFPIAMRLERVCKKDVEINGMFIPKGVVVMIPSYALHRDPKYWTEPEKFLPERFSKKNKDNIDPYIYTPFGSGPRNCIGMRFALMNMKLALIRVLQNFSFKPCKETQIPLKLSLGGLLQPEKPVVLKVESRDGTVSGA

## CCCSc1ccc2nc(NC(=O)OC)[nH]c2c1 [ABZ, albendazole]
[1]; ABZ 50 mg/kg, p.o.
  cyst ultrastructure (TEM): did not exhibit obvious ultrastructural changes
[2]
  LC50: 79.2 ± 3.9 µM
[3]; ABZ 50 mg/kg p.o. 30 days
  body weight: minor loss of body weight
[4]
  CE cases that did not respond favorably to treatment: approximately 40%
[5]; ABZ 50 mg/kg p.o. q.d. 30 days
  cyst mortality rate: 22.2%
  cyst weight reduction: 48.1%

## COc1ccc2nc3cc(Cl)ccc3c(Nc3cc(CN4CCCC4)c(O)c(CN4CCCC4)c3)c2n1 [PND, pyronaridine]
[6]
  no observed adverse effect level (NOAEL): 5 mg/kg/day
[7]
  IC50: > 10 µM
[8]
  IC50: > 10 µM
[9]
  IC50: 209.7 ± 1.1 µM
[1]; PND 57 mg/kg, both i.p. and p.o.
  cyst ultrastructure (TEM): devastating damage of the cyst tissues
[10]
  IC50: 1.53 µM
[11]
  micronucleus frequency: no increase in micronucleus frequency in the bone marrow
[12]; [26]
  average concentration in the liver: 435.7 µmol/kg
  average concentration in the lungs: 122.5 µmol/kg
  average plasma concentration: 1.5 µM
[12]; liver/plasma
  Kp: 290
[12]; lungs/plasma
  Kp: 81.7
[13]; 200 μM microinjected, 35 cysts/mouse transferred, 30 days
  cyst counts: 6.4 ± 1.2
[13]; 200 μM microinjected, 30 days post-treatment, vs saline group
  parasite wet weight reduction: 52.3%
[13]; microinjection with PND
  cysts killed after microinjection: more than 90%
[14]
  NOAEL at 28 days: 3.7 mg/kg/day
[15]; 14, 28, 57 mg/kg i.p. q.d. 3 days
  behaviour and adverse effects: without obvious adverse effects
[15]; high-dosage group (57 mg/kg i.p.), vs control
  liver weight: a minor increase in liver weight
[16]
  DNA ladder on agarose gel: a clear pattern of DNA fragmentation (DNA ladder) was observed
[17]
  NOAEL at 28 days: 2.7 mg/kg/day
[18]
  no observed adverse effect level (NOAEL): 23 mg/kg/day
[2]
  LC50: 49 ± 0.2 µM
[3]; PND 57 mg/kg p.o. 30 days
  body weight: minor loss of body weight
[19]; strain TA1537 ref 40
  Ames mutagenicity: evidence of bacterial mutagenicity
[19]; strains TA100, TA98, TA1535 and TA1538 ref 40
  Ames mutagenicity: did not induce mutations
[20]
  IC50: > 10 µM
[21]
  tolerability: well tolerated
[22]
  IC50: > 10 µM
[23]; 57 mg/kg i.p. q.d. 3 days
  cyst mortality: 100%
[23]; 57 mg/kg i.p. q.d. 3 days, vs unmedicated mice
  wet cyst weight reduction: 38.7%
[23]; 14, 28 and 57 mg/kg i.p. q.d. 3 days
  growth of cysts: successfully suppressed the growth of cysts
[24]
  TUNEL staining (DNA fragmentation): abundant TdT dUTP nick-end labeling (TUNEL)-positive cells were observed
[25]
  increase in caspase-3 activity: 20 fold
[5]; PND 57 mg/kg p.o. q.d. 30 days
  cysts killed (mortality rate): 90.7%
[5]; PND 57 mg/kg p.o. q.d. 30 days, vs vehicle control
  parasite wet weight reduction: 42.4%

Source: article PMC7152711 (EBioMedicine, 2020)
